From ChEMBL document CHEMBL1148345, “Hydrophobic acetal and ketal derivatives of mannopeptimycin-alpha and desmethylhexahydromannopeptimycin-alpha: semisynthetic glycopeptides with potent activity against Gram-positive bacteria” (2004)
In brackets after ≈: the same amount, converted by molar mass. One block for each compound: values may come before it.

Key:
Format in all cases: functional
Staphylococcus [1] = assay: In vitro minimum inhibitory concentration against Staphylococcus species; Range is 0.5-2 ug/mL
Enterococcus [2] = assay: In vitro minimum inhibitory concentration against Enterococcus species; Range is 2-4 ug/mL
Streptococcus [3] = assay: In vitro minimum inhibitory concentration against Streptococcus species
Staphylococcus [4] = assay: In vitro minimum inhibitory concentration against Staphylococcus species
Enterococcus [5] = assay: In vitro minimum inhibitory concentration against Enterococcus species; Range is 0.5-2 ug/mL
Enterococcus faecalis = assay: Effective dose of compound against Enterococcus faecalis (GC 6189) in mice
In short: (§1)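 Murine protection models against S. aureus Smith (GC 4543) and E. faecalis (GC 6189). Compounds dosed in D5W (5% dextrose in water); vancomycin dosed in saline. Five dosages, five mice per dosage level. ED50 in mg/kg reported as the pooled mean from at least three separate tests.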

Staphylococcus aureus = assay: Effective dose of compound against […] Smith (GC 4543) in mice; in short: as §1
Streptococcus [6] = assay: In vitro minimum inhibitory concentration against Streptococcus species; Range is 0.12-0.25 ug/mL
Staphylococcus [7] = assay: In vitro minimum inhibitory concentration against Staphylococcus species; Range is 0.5-1 ug/mL
Enterococcus [8] = assay: In vitro minimum inhibitory concentration against Enterococcus species (in vitro); Range is 1-2 ug/mL
Streptococcus [9] = assay: In vitro minimum inhibitory concentration against Streptococcus species; Range is 0.06-0.12 ug/mL
Staphylococcus [10] = assay: In vitro minimum inhibitory concentration against Staphylococcus species; Range is 1-2 ug/mL
Enterococcus [11] = assay: In vitro minimum inhibitory concentration against Enterococcus species; Range is 0.5-4 ug/mL
Enterococcus [12] = assay: In vitro minimum inhibitory concentration against Enterococcus species; Range is 0.5-1 ug/mL
Staphylococcus [13] = assay: In vitro minimum inhibitory concentration against Staphylococcus species; Range is 0.25-1 ug/mL
Streptococcus [14] = assay: In vitro minimum inhibitory concentration against Streptococcus species; Range is 0.06-0.25 ug/mL
Enterococcus [15] = assay: In vitro minimum inhibitory concentration against Enterococcus species; Range is 1-2 ug/mL
Enterococcus [16] = assay: In vitro minimum inhibitory concentration against Enterococcus species
Staphylococcus [17] = assay: In vitro minimum inhibitory concentration against Staphylococcus species; Range is 1-4 ug/mL
Enterococcus [18] = assay: In vitro minimum inhibitory concentration against Enterococcus species; Range is 4-8 ug/mL
Enterococcus [19] = assay: In vitro minimum inhibitory concentration against Enterococcus species; Range is 0.12-0.25 ug/mL
Staphylococcus [20] = assay: In vitro minimum inhibitory concentration against Staphylococcus species; Range is 0.06-0.12 ug/mL
Streptococcus [21] = assay: In vitro minimum inhibitory concentration against Streptococcus species; Range is 0.12-1 ug/mL
Streptococcus [22] = assay: In vitro minimum inhibitory concentration against Streptococcus species; Range is 0.12-0.5 ug/mL
Enterococcus [23] = assay: In vitro minimum inhibitory concentration against Enterococcus species; Range is 0.5-128 ug/mL

SMILES: NC1=NC[C@@H]([C@H](O)[C@@H]2NC(=O)[C@@H](Cc3ccc(O[C@H]4O[C@H](CO)[C@@H](O[C@H]5O[C@@H]6COC(c7ccccc7)O[C@H]6[C@H](O)[C@@H]5O)[C@H](O)[C@@H]4O)cc3)NC(=O)C(CC3CCCCC3)NC(=O)CNC(=O)[C@H](CO)NC(=O)[C@@H]([C@@H](O)[C@@H]3CN=C(N)N3[C@H]3O[C@H](CO)[C@@H](O)[C@H](O)[C@@H]3O)NC2=O)N1 (stereo not given in full)
MIC (Staphylococcus [1]): 2 µg/mL (≈ 1.45 µM)
MIC (Enterococcus [2]): 4 µg/mL (≈ 2.91 µM)
MIC (Streptococcus [3]): ≤ 0.12 µg/mL

SMILES: C[C@@H](c1ccccc1)C1NC(=O)CNC(=O)[C@H](CO)NC(=O)[C@@H]([C@@H](O)[C@@H]2CN=C(N)N2[C@H]2O[C@H](CO)[C@@H](O)[C@H](O)[C@@H]2O)NC(=O)[C@H]([C@@H](O)[C@@H]2CN=C(N)N2)NC(=O)[C@@H](Cc2ccc(O[C@H]3O[C@H](CO)[C@@H](O[C@H]4O[C@@H]5COC(c6ccccc6)O[C@H]5[C@H](O)[C@@H]4O)[C@H](O)[C@@H]3O)cc2)NC1=O (stereo not given in full)
MIC (Streptococcus [6]): ≤ 0.25 µg/mL
MIC (Staphylococcus [1]): 2 µg/mL (≈ 1.45 µM)
MIC (Enterococcus [2]): 4 µg/mL (≈ 2.89 µM)
ED50 (Enterococcus faecalis): 0.39 mg/kg
ED50 (Staphylococcus aureus): 0.19 mg/kg

SMILES: CCCCCC1OC[C@H]2O[C@H](O[C@H]3[C@H](O)[C@H](O)[C@@H](Oc4ccc(C[C@H]5NC(=O)C([C@@H](C)c6ccccc6)NC(=O)CNC(=O)[C@H](CO)NC(=O)[C@@H]([C@@H](O)[C@@H]6CN=C(N)N6[C@H]6O[C@H](CO)[C@@H](O)[C@H](O)[C@@H]6O)NC(=O)[C@H]([C@@H](O)[C@@H]6CN=C(N)N6)NC5=O)cc4)O[C@@H]3CO)[C@@H](O)[C@@H](O)[C@@H]2O1 (stereo not given in full)
MIC (Staphylococcus [7]): ≤ 1 µg/mL
MIC (Enterococcus [8]): 2 µg/mL (≈ 1.45 µM)
MIC (Streptococcus [3]): ≤ 0.5 µg/mL

SMILES: C[C@@H](c1ccccc1)C1NC(=O)CNC(=O)[C@H](CO)NC(=O)[C@@H]([C@@H](O)[C@@H]2CN=C(N)N2[C@H]2O[C@H](CO)[C@@H](O)[C@H](O)[C@@H]2O)NC(=O)[C@H]([C@@H](O)[C@@H]2CN=C(N)N2)NC(=O)[C@@H](Cc2ccc(O[C@H]3O[C@H](CO)[C@@H](O[C@H]4O[C@@H]5COC(CC6CCCCC6)O[C@H]5[C@H](O)[C@@H]4O)[C@H](O)[C@@H]3O)cc2)NC1=O (stereo not given in full)
MIC (Streptococcus [9]): ≤ 0.12 µg/mL
MIC (Staphylococcus [10]): 2 µg/mL (≈ 1.43 µM)
MIC (Enterococcus [2]): 4 µg/mL (≈ 2.85 µM)

SMILES: NC1=NC[C@@H]([C@H](O)[C@@H]2NC(=O)[C@@H](Cc3ccc(O[C@H]4O[C@H](CO)[C@@H](O[C@H]5O[C@@H]6COC(Cc7ccccc7)O[C@H]6[C@H](O)[C@@H]5O)[C@H](O)[C@@H]4O)cc3)NC(=O)C(CC3CCCCC3)NC(=O)CNC(=O)[C@H](CO)NC(=O)[C@@H]([C@@H](O)[C@@H]3CN=C(N)N3[C@H]3O[C@H](CO)[C@@H](O)[C@H](O)[C@@H]3O)NC2=O)N1 (stereo not given in full)
MIC (Streptococcus [9]): ≤ 0.12 µg/mL
MIC (Staphylococcus [10]): 2 µg/mL (≈ 1.44 µM)
MIC (Enterococcus [11]): 4 µg/mL (≈ 2.88 µM)

SMILES: C[C@@H](c1ccccc1)C1NC(=O)CNC(=O)[C@H](CO)NC(=O)[C@@H]([C@@H](O)[C@@H]2CN=C(N)N2[C@H]2O[C@H](CO)[C@@H](O)[C@H](O)[C@@H]2O)NC(=O)[C@H]([C@@H](O)[C@@H]2CN=C(N)N2)NC(=O)[C@@H](Cc2ccc(O[C@H]3O[C@H](CO)[C@@H](O[C@H]4O[C@@H]5COC6(O[C@H]5[C@H](O)[C@@H]4O)C4CC5CC(C4)CC6C5)[C@H](O)[C@@H]3O)cc2)NC1=O (stereo not given in full)
MIC (Enterococcus [12]): 1 µg/mL (≈ 0.701 µM)
MIC (Staphylococcus [13]): 1 µg/mL (≈ 0.701 µM)
ED50 (Enterococcus faecalis): 1.8 mg/kg
MIC (Streptococcus [3]): ≤ 0.06 µg/mL
ED50 (Staphylococcus aureus): 0.04 mg/kg

SMILES: C[C@@H](c1ccccc1)C1NC(=O)CNC(=O)[C@H](CO)NC(=O)[C@@H]([C@@H](O)[C@@H]2CN=C(N)N2[C@H]2O[C@H](CO)[C@@H](O)[C@H](O)[C@@H]2O)NC(=O)[C@H]([C@@H](O)[C@@H]2CN=C(N)N2)NC(=O)[C@@H](Cc2ccc(O[C@H]3O[C@H](CO)[C@@H](O[C@H]4O[C@@H]5COC(Cc6ccccc6)O[C@H]5[C@H](O)[C@@H]4O)[C@H](O)[C@@H]3O)cc2)NC1=O (stereo not given in full)
MIC (Staphylococcus [4]): 2 µg/mL (≈ 1.43 µM)
MIC (Streptococcus [14]): ≤ 0.25 µg/mL
MIC (Enterococcus [15]): 2 µg/mL (≈ 1.43 µM)
ED50 (Enterococcus faecalis): 1.04 mg/kg
ED50 (Staphylococcus aureus): 0.23 mg/kg

SMILES: C[C@@H](c1ccccc1)C1NC(=O)CNC(=O)[C@H](CO)NC(=O)[C@@H]([C@@H](O)[C@@H]2CN=C(N)N2[C@H]2O[C@H](CO)[C@@H](O)[C@H](O)[C@@H]2O)NC(=O)[C@H]([C@@H](O)[C@@H]2CN=C(N)N2)NC(=O)[C@@H](Cc2ccc(O[C@H]3O[C@H](CO)[C@@H](O[C@H]4O[C@@H]5COC6(O[C@H]5[C@H](O)[C@@H]4O)C4CCCC6CCC4)[C@H](O)[C@@H]3O)cc2)NC1=O (stereo not given in full)
MIC (Staphylococcus [17]): 4 µg/mL (≈ 2.83 µM)
MIC (Enterococcus [18]): 8 µg/mL (≈ 5.65 µM)
MIC (Streptococcus [3]): ≤ 0.06 µg/mL

SMILES: CN[C@H](CC(C)C)C(=O)N[C@H]1C(=O)N[C@@H](CC(N)=O)C(=O)N[C@H]2C(=O)N[C@H]3C(=O)N[C@H](C(=O)N[C@H](C(=O)O)c4cc(O)cc(O)c4-c4cc3ccc4O)[C@H](O)c3ccc(c(Cl)c3)Oc3cc2cc(c3O[C@@H]2O[C@H](CO)[C@@H](O)[C@H](O)[C@H]2O[C@H]2C[C@](C)(N)[C@H](O)[C@H](C)O2)Oc2ccc(cc2Cl)[C@H]1O [VANCOMYCIN]
MIC (Streptococcus [22]): ≤ 0.5 µg/mL
MIC (Staphylococcus [1]): < 2 µg/mL
ED50 (Enterococcus faecalis): > 32 mg/kg
MIC (Enterococcus [23]): 128 µg/mL (≈ 88.3 µM)
ED50 (Staphylococcus aureus): 1 mg/kg

More lines, main results first:

MIC (Staphylococcus [4]): 1 µg/mL (≈ 0.72 µM)
MIC (Enterococcus [5]): 2 µg/mL (≈ 1.44 µM)
MIC (Streptococcus [3]): ≤ 0.12 µg/mL
SMILES: C[C@@H](c1ccccc1)C1NC(=O)CNC(=O)[C@H](CO)NC(=O)[C@@H]([C@@H](O)[C@@H]2CN=C(N)N2[C@H]2O[C@H](CO)[C@@H](O)[C@H](O)[C@@H]2O)NC(=O)[C@H]([C@@H](O)[C@@H]2CN=C(N)N2)NC(=O)[C@@H](Cc2ccc(O[C@H]3O[C@H](CO)[C@@H](O[C@H]4O[C@@H]5COC(C6CCCCC6)O[C@H]5[C@H](O)[C@@H]4O)[C@H](O)[C@@H]3O)cc2)NC1=O (stereo not given in full)
ED50 (Enterococcus faecalis): 0.19 mg/kg
ED50 (Staphylococcus aureus): 0.07 mg/kg

MIC (Staphylococcus [4]): 128 µg/mL (≈ 98.8 µM)
MIC (Enterococcus [16]): > 128 µg/mL
MIC (Streptococcus [3]): > 32 µg/mL
SMILES: C[C@@H](c1ccccc1)C1NC(=O)CNC(=O)[C@H](CO)NC(=O)[C@@H]([C@@H](O)[C@@H]2CN=C(N)N2[C@H]2O[C@H](CO)[C@@H](O)[C@H](O)[C@@H]2O)NC(=O)[C@H]([C@@H](O)[C@@H]2CN=C(N)N2)NC(=O)[C@@H](Cc2ccc(O[C@H]3O[C@H](CO)[C@@H](O[C@H]4O[C@H](CO)[C@@H](O)[C@H](O)[C@@H]4O)[C@H](O)[C@@H]3O)cc2)NC1=O (stereo not given in full)
ED50 (Staphylococcus aureus): 20 mg/kg

MIC (Streptococcus [9]): ≤ 0.12 µg/mL
MIC (Enterococcus [19]): 0.25 µg/mL (≈ 0.176 µM)
MIC (Enterococcus [5]): 2 µg/mL (≈ 1.41 µM)
MIC (Staphylococcus [20]): ≤ 0.12 µg/mL
MIC (Staphylococcus [13]): 1 µg/mL (≈ 0.704 µM)
MIC (Streptococcus [3]): ≤ 0.06 µg/mL
SMILES: NC1=NC[C@@H]([C@H](O)[C@@H]2NC(=O)[C@@H](Cc3ccc(O[C@H]4O[C@H](CO)[C@@H](O[C@H]5O[C@@H]6COC7(O[C@H]6[C@H](O)[C@@H]5O)C5CC6CC(C5)CC7C6)[C@H](O)[C@@H]4O)cc3)NC(=O)C(CC3CCCCC3)NC(=O)CNC(=O)[C@H](CO)NC(=O)[C@@H]([C@@H](O)[C@@H]3CN=C(N)N3[C@H]3O[C@H](CO)[C@@H](O)[C@H](O)[C@@H]3O)NC2=O)N1 (stereo not given in full)
ED50 (Enterococcus faecalis): 0.39 mg/kg
ED50 (Staphylococcus aureus): 0.08 mg/kg

MIC (Staphylococcus [17]): 4 µg/mL (≈ 2.91 µM)
MIC (Enterococcus [18]): 8 µg/mL (≈ 5.82 µM)
MIC (Streptococcus [21]): 1 µg/mL (≈ 0.727 µM)
SMILES: C[C@@H](c1ccccc1)C1NC(=O)CNC(=O)[C@H](CO)NC(=O)[C@@H]([C@@H](O)[C@@H]2CN=C(N)N2[C@H]2O[C@H](CO)[C@@H](O)[C@H](O)[C@@H]2O)NC(=O)[C@H]([C@@H](O)[C@@H]2CN=C(N)N2)NC(=O)[C@@H](Cc2ccc(O[C@H]3O[C@H](CO)[C@@H](O[C@H]4O[C@@H]5COC6(CCCCC6)O[C@H]5[C@H](O)[C@@H]4O)[C@H](O)[C@@H]3O)cc2)NC1=O (stereo not given in full)
